ChEMBL document CHEMBL1125582, “4-hydroxythiazole inhibitors of 5-lipoxygenase” (J Med Chem, 1991)
Values belong to the compound of their own block, whether it stands above or below them. Active and inactive are the calls of the source. The calls are words filed in the database; no cut-off is given here.

Columns and labels:
[1] = target: T1, Polyunsaturated fatty acid 5-lipoxygenase (Rattus norvegicus, UniProt P12527); experiment: In vitro inhibition of 5-lipoxygenase (5-lo) from the 20000 g supernatant of RBI-1 cells; assay type: cell-based
T1 sequence (P12527 whole entry): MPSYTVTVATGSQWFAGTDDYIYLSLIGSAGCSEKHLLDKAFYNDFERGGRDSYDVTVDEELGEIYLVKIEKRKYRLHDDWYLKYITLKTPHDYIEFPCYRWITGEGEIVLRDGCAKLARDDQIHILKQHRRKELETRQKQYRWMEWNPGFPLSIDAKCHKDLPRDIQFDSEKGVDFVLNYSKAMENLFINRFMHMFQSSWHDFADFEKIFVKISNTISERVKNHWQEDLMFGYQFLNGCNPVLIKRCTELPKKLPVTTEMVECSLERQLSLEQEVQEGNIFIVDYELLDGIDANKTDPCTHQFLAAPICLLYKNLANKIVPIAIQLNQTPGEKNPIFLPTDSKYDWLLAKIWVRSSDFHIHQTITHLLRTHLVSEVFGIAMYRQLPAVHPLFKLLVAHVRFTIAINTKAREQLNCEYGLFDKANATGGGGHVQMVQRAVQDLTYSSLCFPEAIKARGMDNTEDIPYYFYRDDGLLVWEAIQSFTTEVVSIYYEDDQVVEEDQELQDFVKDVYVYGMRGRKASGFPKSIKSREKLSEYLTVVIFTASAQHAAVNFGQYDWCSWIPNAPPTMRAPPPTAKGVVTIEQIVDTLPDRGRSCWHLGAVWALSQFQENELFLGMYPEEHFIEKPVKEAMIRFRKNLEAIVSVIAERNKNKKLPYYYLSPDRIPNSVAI

[2] = target: T1, Polyunsaturated fatty acid 5-lipoxygenase; experiment: Inhibition of 5-lipoxygenase (5-lo) in intact rat polymorphonuclear leukocyte RPMNL
How it was run: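 Pleural PMNL from carrageenan-injected male Sprague-Dawley rats (200-250 g). Erythrocytes lysed with water, cells washed and held in HEPES/Earle's salts pH 7.0 with 1 mg/mL BSA. 5×10^6 cells preincubated 15 min at 37 °C with compound or DMSO (final 2%). Stimulated with A23187 (final 8.3 μM) for 10 min, stopped on ice. Methanol extracts assayed for LTB₄ by HPLC.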

[3] = target: T2, Arachidonate 12-lipoxygenase (Rattus norvegicus) (UniProt Q02759); experiment: The compound was tested for the in vitro inhibition of platelet 12-lipoxygenase at a concentration of 100 uM
T2 sequence (whole entry): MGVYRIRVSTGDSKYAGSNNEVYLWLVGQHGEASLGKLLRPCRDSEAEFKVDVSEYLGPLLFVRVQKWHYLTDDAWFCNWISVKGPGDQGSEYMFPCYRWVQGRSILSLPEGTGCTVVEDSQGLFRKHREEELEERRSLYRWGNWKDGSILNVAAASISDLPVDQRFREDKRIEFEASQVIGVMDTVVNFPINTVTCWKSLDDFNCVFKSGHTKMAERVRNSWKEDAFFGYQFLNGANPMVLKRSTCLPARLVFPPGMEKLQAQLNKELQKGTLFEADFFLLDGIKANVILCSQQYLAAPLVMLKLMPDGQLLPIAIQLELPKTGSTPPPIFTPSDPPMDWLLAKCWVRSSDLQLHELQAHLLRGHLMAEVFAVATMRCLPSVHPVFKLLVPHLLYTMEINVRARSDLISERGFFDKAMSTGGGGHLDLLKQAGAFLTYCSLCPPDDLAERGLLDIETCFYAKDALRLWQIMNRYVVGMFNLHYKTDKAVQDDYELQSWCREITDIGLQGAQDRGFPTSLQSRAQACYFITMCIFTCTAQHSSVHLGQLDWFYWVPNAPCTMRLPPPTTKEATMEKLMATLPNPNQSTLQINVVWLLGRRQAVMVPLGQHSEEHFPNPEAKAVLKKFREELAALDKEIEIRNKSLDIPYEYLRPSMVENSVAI

[4] = tested on: 15-lipoxygenase (Glycine max); experiment: The compound was tested for the in vitro inhibition of 15-lipoxygenase of soybean at a concentration of 10 uM; settings: at 10 µM
[5] = tested on: cyclooxygenase (Ovis aries); experiment: The compound was tested for the in vitro inhibition of Prostaglandin G/H synthase of sheep seminal vesicle at a concentration of 30 uM
[6] = target: T3, Polyunsaturated fatty acid 5-lipoxygenase (Homo sapiens, UniProt P09917); experiment: The compound was tested for the inhibition of 5-lipoxygenase (5-lo) in human whole blood (HWBL); assay type: tissue-based
T3 sequence (P09917 whole entry): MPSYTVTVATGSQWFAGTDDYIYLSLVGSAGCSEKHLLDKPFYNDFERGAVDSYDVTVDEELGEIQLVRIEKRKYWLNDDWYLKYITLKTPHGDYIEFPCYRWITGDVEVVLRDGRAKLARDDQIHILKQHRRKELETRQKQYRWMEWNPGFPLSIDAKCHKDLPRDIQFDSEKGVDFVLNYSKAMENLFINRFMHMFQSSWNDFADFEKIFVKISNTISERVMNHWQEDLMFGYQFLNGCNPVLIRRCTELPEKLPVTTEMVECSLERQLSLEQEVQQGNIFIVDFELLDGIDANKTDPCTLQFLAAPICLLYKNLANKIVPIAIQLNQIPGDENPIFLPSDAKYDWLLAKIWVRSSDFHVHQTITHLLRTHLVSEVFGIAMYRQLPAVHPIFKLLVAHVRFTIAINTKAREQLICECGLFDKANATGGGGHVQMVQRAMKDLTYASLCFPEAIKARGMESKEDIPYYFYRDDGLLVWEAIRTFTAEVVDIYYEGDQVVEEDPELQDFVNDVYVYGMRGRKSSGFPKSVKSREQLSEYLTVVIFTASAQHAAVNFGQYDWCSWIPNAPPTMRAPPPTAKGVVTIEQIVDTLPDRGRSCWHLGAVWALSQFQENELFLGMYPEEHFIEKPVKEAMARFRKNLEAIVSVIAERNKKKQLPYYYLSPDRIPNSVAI
How it was run: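 Heparinized (20 units/mL) human blood preincubated 15 min at 37 °C with compound or vehicle. Challenged with A23187 in DMSO (final 50 μM) for 30 min, then chilled and centrifuged. Plasma extracted with 4 volumes methanol for at least 2 h at 3 °C. LTB₄ measured by RIA or EIA.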

[7] = target: T4, Polyunsaturated fatty acid 5-lipoxygenase (Rattus norvegicus) (UniProt P12527); experiment: The compound was tested for the in vitro inhibition of 5-lipoxygenase (5-lo) from the 20000 g supernatant of RBI-1 cells; NS indicates nonsignificant inhibition at 32 uM concentration; assay type: cell-based
T4 sequence (whole entry): T1 sequence (P12527 whole entry)
How it was run: (§1)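 20000g supernatant of homogenized RBL-1 cells (7.5 × 10⁶ cell equiv/mL) preincubated 20 min at 37 °C with inhibitor or 2% Me₂SO vehicle in pH 6.8 BES/PIPES buffer with EDTA, NaCl, 0.7 mM CaCl₂. Reaction started with 66 μM [¹⁴C]arachidonic acid. [¹⁴C]-5-HETE counted by scintillation, corrected for [³H]-5-HETE recovery.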

[8] = target: T4, Polyunsaturated fatty acid 5-lipoxygenase (Rattus norvegicus); experiment: The compound was tested for the in vitro inhibition of 5-lipoxygenase (5-lo) from the 20000 g supernatant of RBI-1 cells at a concentration of 30 uM; assay type: cell-based; how it was run: as §1
[9] = target: T4, Polyunsaturated fatty acid 5-lipoxygenase (Rattus norvegicus); experiment: The compound was tested for the in vitro inhibition of 5-lipoxygenase from the 20000 g supernatant of RBI-1 cells; NS indicates nonsignificant inhibition at 32 uM concentration; assay type: cell-based; how it was run: as §1
[10] = target: T4, Polyunsaturated fatty acid 5-lipoxygenase (Rattus norvegicus); experiment: The compound was tested for the in vitro inhibition of 5-lipoxygenase (5-lo) from the 20000 g supernatant of RBI-1 cells measured at a concentration of 30 uM; assay type: cell-based; how it was run: as §1
[11] = target: T2, Arachidonate 12-lipoxygenase (Rattus norvegicus); experiment: The compound was tested for the in vitro inhibition of platelet 12-lipoxygenase at a concentration of 30 uM
[12] = tested on: 15-lipoxygenase (Glycine max); experiment: The compound was tested for the in vitro inhibition of 15-lipoxygenase of soybean at a concentration of 100 uM; settings: at 100 µM
[13] = tested on: cyclooxygenase (Ovis aries); experiment: The compound was tested for the in vitro inhibition of Prostaglandin G/H synthase of sheep seminal vesicle at a concentration of 100 uM

IC50 [1]: 0.54 µM
Compound: Oc1nc(-c2ccncc2)sc1-c1ccccc1

IC50 [1]: 1.4 µM | IC50 [2]: 0.9 µM
Compound: CC(=O)Oc1nc(-c2ccc(-c3ccccc3)cc2)sc1-c1ccccc1

IC50 [1]: 1.1 µM
Compound: COc1ccc(-c2nc(O)c(C)s2)cc1

IC50 [1]: 2.1 µM
Compound: Cc1sc(-c2ccccn2)nc1O

inhibition [3]: 51% | inhibition [4]: 44% | inhibition [5]: 32%
Compound: Cc1sc(-c2ccccc2)nc1O

IC50 [1]: 6.9 µM
Compound: Oc1sc(-c2ccccc2)nc1-c1ccccc1

IC50 [1]: 0.53 µM | IC50 [2]: 0.66 µM
Compound: CCCc1sc(-c2ccccc2)nc1OC(C)=O

IC50 [1]: 18 µM
Compound: CCCCc1sc(-c2ccccc2)nc1O

IC50 [6]: 2.9 µM | IC50 [1]: 1.1 µM
Compound: Oc1nc(-c2cccnc2)sc1-c1ccccc1

IC50 [1]: 16 µM
Compound: Cc1sc(-c2cnc3ccccc3c2)nc1O

IC50 [6]: 0.45 µM | IC50 [1]: 0.4 µM
Compound: CC(=O)Oc1nc(-c2ccccc2)sc1-c1ccccc1

inhibition [7]: inactive
Compound: Nc1nc(-c2ccccc2)sc1-c1ccccc1

inhibition [8]: 17%
Compound: CCOC(=O)c1sc(-c2ccccc2)nc1O

inhibition [9]: inactive
Compound: Cc1sc(N)nc1O

inhibition [10]: 26%
Compound: O=C1CSC(c2ccccc2)=N1

inhibition [5]: 47% | inhibition [11]: 12% | inhibition [12]: 50%
Compound: Oc1nc(-c2ccccc2)sc1-c1ccccc1

inhibition [9]: inactive
Compound: Cc1sc(NN)nc1O

inhibition [10]: 8%
Compound: O=C1CSC(c2cccnc2)=N1

IC50 [1]: 1.3 µM | IC50 [2]: 0.5 µM
Compound: CCCCCC(=O)Oc1nc(-c2ccccc2)sc1-c1ccccc1

IC50 [1]: 4.8 µM
Compound: Cc1sc(-c2ccc(C(N)=O)cc2)nc1O

IC50 [1]: 2.8 µM | IC50 [2]: 1.2 µM
Compound: CCCc1sc(-c2ccccc2)nc1OC(=O)OCc1ccccc1

Compound: CCCc1sc(-c2ccccc2)nc1OC(=O)NC
IC50 [6]: 5.1 µM | IC50 [1]: 8.8 µM | IC50 [2]: 0.4 µM

IC50 [1]: 31 µM
Compound: Cc1sc(-c2cc[nH]n2)nc1O

inhibition [8]: 24%
Compound: O=C(O)Cc1sc(-c2ccccc2)nc1O

inhibition [9]: inactive
Compound: Cc1nc(O)c(C)s1

IC50 [6]: 2.4 µM | inhibition [13]: 25% | inhibition [3]: 6% | IC50 [1]: 0.37 µM | IC50 [2]: 0.45 µM | inhibition [12]: 22%
Compound: COc1ccc(-c2nc(O)c(-c3ccccc3)s2)cc1

IC50 [1]: 1.6 µM
Compound: Cc1sc(-c2ccc([N+](=O)[O-])cc2)nc1O

IC50 [1]: 2.7 µM
Compound: Cc1sc(-c2ccc(SC(F)(F)F)cc2)nc1O

IC50 [1]: 2.2 µM
Compound: Cc1sc(-c2ccc(S(N)(=O)=O)cc2)nc1O
